# High-throughput results deposited in PubChem BioAssay by several laboratories.
# NALP3 yeast inh – NALP3 inhibition in yeast | inhibition, % at 10 µM | 0.39% of 330,000 active | Yeast reconstituted NLRP3/ASC/caspase-1, beta-gal luminescence, 24 h;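 active means inhibition of 50% or more; inactive means inhibition below 50%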;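 further: plate controls were induced DMSO wells for no effect and uninduced yeast grown without galactose for full effect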
# NALP1 yeast inh – blocks the NALP1 inflammasome reconstituted in yeast. S. cerevisiae NALP1/ASC/caspase-1 growth, X-gal OD620, 72 h. inhibition, % at 10 µM. 0.61% of 280,000 active. AID 2071; in the data active means inhibition mostly above about 24%, no sharp cut-off; inactive means mostly below about 32%
# ATG4B inhibitor – ATG4B (human) cysteine protease inhibition; ATG4B cleavage of LC3-PLA2, NBD-HPC fluorescence, 1 h; inhibition, % at 8.33 µM; 0.51% of 340,000 active; AID 504462; in the data active means inhibition above about 40%
# Target sequence (Q9Y4P1 whole entry, looked up): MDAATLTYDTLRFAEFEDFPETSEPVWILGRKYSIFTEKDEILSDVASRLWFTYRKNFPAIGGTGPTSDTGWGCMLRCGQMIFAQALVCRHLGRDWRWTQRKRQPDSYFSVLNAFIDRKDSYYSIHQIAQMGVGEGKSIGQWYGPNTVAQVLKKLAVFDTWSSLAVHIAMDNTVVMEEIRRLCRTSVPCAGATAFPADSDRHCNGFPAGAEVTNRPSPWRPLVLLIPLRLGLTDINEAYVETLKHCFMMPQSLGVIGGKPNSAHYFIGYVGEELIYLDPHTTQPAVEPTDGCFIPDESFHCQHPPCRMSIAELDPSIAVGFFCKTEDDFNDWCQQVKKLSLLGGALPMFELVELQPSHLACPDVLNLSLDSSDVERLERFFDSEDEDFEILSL
# ALR H2O2 inh – human ALR oxidase inhibition via reduced H2O2; P55789; purified ALR, DTT oxidation, H2O2 HRP-luminol luminescence; inhibition, % (concentration not given with the values); 3.8% of 290,000 active; AID 485317;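 active means mean replicate inhibition above about 79%, with every replicate also reaching it, limit read from the data; inconclusive means only one of the two criteria met; inactive means mean below limit and not every replicate reaching it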
# Target sequence (P55789 whole entry, looked up): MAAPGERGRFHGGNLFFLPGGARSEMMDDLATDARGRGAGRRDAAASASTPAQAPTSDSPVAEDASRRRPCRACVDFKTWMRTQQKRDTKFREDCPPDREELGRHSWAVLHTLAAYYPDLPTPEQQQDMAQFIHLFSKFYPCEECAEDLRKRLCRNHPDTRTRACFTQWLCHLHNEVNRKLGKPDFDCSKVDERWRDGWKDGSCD
# Calb FLC – C. albicans growth modulation with fluconazole | C. albicans CaCi-2 + fluconazole, Alamar Blue growth, 48 h | growth inhibition, % (concentration not given with the values) | 0.57% of 300,000 active | AID 1979;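 active means growth inhibition above about 58% in most replicates, limit read from the data, passing the limit was not always enough; inconclusive means exactly half the replicates above a set limit; inactive means most replicates below a set limit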;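 further: all wells also contain fluconazole at 8 µg/ml as a sub-toxic cotreatment; 0% = median of DMSO wells and 100% = median of geldanamycin control wells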
# UCH37 DUB inh – inhibitors of human deubiquitinating enzyme UCH37. 0.33% of 330,000 active. inhibition, % (test concentration not listed). AID 588478. purified proteasome/UCH37, Ub-AMC cleavage fluorescence;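 active means mean inhibition over replicate wells above about 20%, limit read from the data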;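 further: 0% = compound-free wells with enzyme and 100% = wells lacking proteasome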
#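 assay system = human UCH37 enzyme supplied as purified proteasome complex | amount = proteasome at 0.15 nM in the dispensed enzyme solution | schedule = 30 min compound-proteasome preincubation then 25 min substrate reaction, room temperature | measured by = fluorescence, ex 355 nm, em 460 nm | benchmarks = no-proteasome wells (full inhibition) and compound-free wells (no inhibition)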
# Starred values were filed as active, the others as inactive; i = inactive; ? = inconclusive; / = not tested or not shown. This is a sample that favours compounds with a hit; in the whole collection about 4.8% have one here.
SMILES,NALP3 yeast inh,NALP1 yeast inh,ATG4B inhibitor,ALR H2O2 inh,Calb FLC,UCH37 DUB inh
CC1(C)CC(=O)C2=C(C1)Oc1nc3ccccc3cc1C2C(C#N)C#N (configuration not stated),25,8,-3,80*,23,6
COCCCNC(=S)N/N=C/c1ccc(OC)cc1,10,-4,2,13,0,/
CCOC(=O)c1[nH]c2ccccc2c1NC(=O)CC,10,4,-7,/,-1,1
COCCNC(=S)NN(c1ccccc1)c1ccccc1,-5,-16,-3,82*,5,-1
COc1ccc(/C=N\NC(=O)CCN2CCN(c3ccccc3)CC2)cc1OC,16,-10,1,98*,-9,/
COc1ccc(N2CCN(C(=O)c3ccccc3N(C)S(=O)(=O)c3ccccc3)CC2)cc1,2,13,-9,90*,-19,3
CCC(=NNC(=O)CCC(=O)NCc1ccccc1)c1ccc(O)cc1,/,/,/,/,/,1
CCOc1cc(C=NNC(=O)CCc2n[nH]c(=O)[nH]c2=O)ccc1O,/,/,/,/,/,5
COc1ccc(/C=N\NC(=O)c2cc(O)c(O)c(O)c2)cc1CN1CCN(c2ccc(F)cc2)CC1,/,18,-14,39,99*,/
C=CCSc1nc(O)c(C2OC(=O)c3c2ccc(OC)c3OC)c(=O)n1-c1ccccc1 (configuration not stated),3,-10,-12,97*,-1,2
O=C(CSc1nc2ccccc2nc1N1CCCCC1)N1CCN(c2ccccc2)CC1,13,4,2,-3,9,0
Nc1ccc(Cl)cc1/C(=N/O)c1ccccc1,-17,0,-5,97*,-80,/
CC(/C=C/c1ccccc1)=NO,/,/,/,/,/,1
CCOC(=O)CC(=O)CSc1nc2c(sc(=S)n2-c2ccc(C)c(C)c2)c(=O)[nH]1,3,-3,5,/,18,10
CCc1ccc2cccc3c2c1N=CN3C,27,/,-10,100*,1,2
CC(=O)C1C(=O)CC(C)(O)C(C(C)=O)C1c1ccc(N(C)C)cc1 (configuration not stated),10,0,-11,98*,-12,6
O=C1C2C3C=CC([C@@H]2C(=O)N1Cc1cccnc1)C31CC1 (some centres not stated),29,4,-8,4,1,1
CC1=CC(=NOS(=O)(=O)c2ccccc2)C=CC1=O,/,/,/,/,/,0
CCNC(=S)NN=C(C)c1cccc(C(F)(F)F)c1,/,/,/,/,/,6
Nc1ccc(CSc2ccccc2)cc1,/,/,2,/,/,0
COc1cccc(C2NC(CCSC)(C(=O)O)C3C(=O)N(C(C)C)C(=O)C23)c1O (configuration not stated),6,0,-6,98*,21,8
COc1cc2c(cc1O)CCN(C(=O)CSc1nncn1C)[C@@H]2C,-6,/,3,82*,/,2
O=C(Cn1cnc2ccccc2c1=O)c1ccc2ccccc2c1,37,16,-7,-12,-1,-9
S=c1[nH]nc(-c2ccco2)n1C1CCCCC1,-17,-23,-6,95*,-5,-2
COc1ccc(NCC(=O)NN=C(C)c2cc3ccccc3o2)cc1,/,/,/,/,/,0
SMILES,NALP3 yeast inh,NALP1 yeast inh,ATG4B inhibitor,ALR H2O2 inh,Calb FLC,UCH37 DUB inh
CC(=O)Nc1ccc(OCc2cccc3ccccc23)cc1,32,29*,8,-18,-40,6
COC(=O)C(C(=O)OC)C(CC(=O)c1ccc(C)cc1)c1cc(OC)c(OC)c(OC)c1 (configuration not stated),5,9,-6,97*,-5,3
COc1cccc(C(=O)NN=Cc2cn[nH]c2-c2ccc(OC)cc2OC)c1,/,/,/,/,/,2
Cc1cc(S(=O)(=O)Nc2ccc(N(C)C)cc2)c(C)s1,21,0,5,100*,2,3
COc1cc(/C=N/Nc2nc(N3CCCC3)nc(N3CCCC3)n2)ccc1O,-15,-19,-10,99*,0,/
COc1ccc(C(=O)N2CCCC(Nc3ccc(F)c(F)c3)C2)c(OC)n1 (configuration not stated),8,2,-4,20,-2,2
COc1ccc(-c2n(CC(=O)OC3CC(C)CCC3C(C)C)c3ccccc3[n+]2C)cc1 (configuration not stated),/,20,21,/,95*,0
COC(=O)CN(c1ccccc1C)S(C)(=O)=O,9,31*,1,?,-2,/
Cc1ccc(NCCC(=O)c2cccs2)cc1,27,7,-3,99*,2,5
Cc1c(CCO)c(=O)[nH]n1S(=O)(=O)c1ccc([N+](=O)[O-])cc1,2,9,-8,-24,-4,5
CCCC(=NNC(=O)c1ccc(OC)c(OC)c1)c1ccccc1,/,/,/,/,/,0
O=c1c2sc(-c3ccccc3)cc2nc2n1CCCCC2,14,31,-6,15,-28,0
CC(=O)Oc1ccc(Cl)cc1/C=C/c1ccc2ccccc2n1,-2,20,-7,10,3,-20
O=C(CSc1nncn1-c1ccccc1)Nc1ccc(N2CCOCC2)cc1,12,24,5,99*,-4,4
Cc1ccn2c(NC3CCCCC3)c(-c3cccc(SC4CCCCC4)c3)nc2c1,3,/,11,-1,/,/
O=C(/C=C/Nc1ccc(F)c(Cl)c1)c1ccco1,2,31*,3,-2,-3,2
Cc1cc(-c2ccccc2)nc(NN=Cc2ccc(N(C)C)cc2)n1,/,/,/,/,/,6
CC1C(=O)NN=C1C(=O)NN=Cc1ccc(O)cc1O (configuration not stated),/,/,/,/,/,0
CCOC(=O)CSc1nc(N2CCOCC2)c2c(c1C#N)CC(C)(C)N(C)C2,15,16,4,100*,-1,-4
Cc1ccc(C=Nn2cc(-c3ccccc3)[nH]c2=S)s1,/,/,/,/,/,3
O=C(O)c1ccc(N/N=C/c2cn(Cc3ccccc3F)c3ccccc23)cc1,16,10,15,98*,3,/
Oc1ccc(/C=N/N=C/c2ccc(O)cc2)cc1,4,-14,0,96*,10,/
Cc1c(Cl)ccc2c1NC(=O)[C@]21N[C@@H](Cc2ccccc2)[C@H]2C(=O)N(c3ccc(F)cc3)C(=O)[C@H]21,-10,0,-14,-1,89*,1
Cc1cc(C)c(S(=O)(=O)/N=C2\C=C(NS(=O)(=O)c3ccccc3)C(=O)c3ccccc32)c(C)c1,18,-1,0,-32,36,/
NS(=O)(=O)c1ccc(NN=Cc2ccncc2)cc1,/,/,/,/,/,17
CCOc1cccc(C(=O)NN=Cc2ccoc2)c1,/,/,/,/,/,-2
Cc1ccc(-c2csc(NC(=O)CSc3nc4ccccc4c(=O)n3CCCN(C)C)n2)cc1,0,4,-11,99*,27,8
COc1ccc(N(C(=O)Cn2nnc3ccccc32)C(C(=O)NC(C)(C)C)c2ccc(OC)c(O)c2)cc1 (configuration not stated),10,13,-6,12,78*,1
